Reference: ChEMBL document CHEMBL5230175, “The war on hTG2: warhead optimization in small molecule human tissue transglutaminase inhibitors” (RSC Med Chem, 2023)

Columns and labels:
[1] = Metabolic stability in human whole blood assessed as drug degradation measured upto 120 mins by LC-MS/ms analysis; format: ADME, tissue-based; conditions: 2 h
Summary of the method: (§1)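 Pooled human whole blood (K3-EDTA) was spiked to 1 or 5 μM compound. Aliquots taken at 0, 15, 30, 60 and 120 min were quenched in acetonitrile with 0.1% formic acid and internal standard, then analysed by LC-MS/MS. Percent parent remaining is the peak-area ratio versus T = 0; half-life comes from an exponential decay fit.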

[2] = target: T1, Protein-glutamine gamma-glutamyltransferase K (Homo sapiens) (UniProt P22735); experiment: Irreversible inhibition of human TG1 using Cbz-Glu-(gamma-p-nitrophenylester)Gly (AL5) as substrate assessed as substrate hydrolysis by measuring observed binding constant incubated for 100 mins by colorimetric assay
T1 sequence (whole entry): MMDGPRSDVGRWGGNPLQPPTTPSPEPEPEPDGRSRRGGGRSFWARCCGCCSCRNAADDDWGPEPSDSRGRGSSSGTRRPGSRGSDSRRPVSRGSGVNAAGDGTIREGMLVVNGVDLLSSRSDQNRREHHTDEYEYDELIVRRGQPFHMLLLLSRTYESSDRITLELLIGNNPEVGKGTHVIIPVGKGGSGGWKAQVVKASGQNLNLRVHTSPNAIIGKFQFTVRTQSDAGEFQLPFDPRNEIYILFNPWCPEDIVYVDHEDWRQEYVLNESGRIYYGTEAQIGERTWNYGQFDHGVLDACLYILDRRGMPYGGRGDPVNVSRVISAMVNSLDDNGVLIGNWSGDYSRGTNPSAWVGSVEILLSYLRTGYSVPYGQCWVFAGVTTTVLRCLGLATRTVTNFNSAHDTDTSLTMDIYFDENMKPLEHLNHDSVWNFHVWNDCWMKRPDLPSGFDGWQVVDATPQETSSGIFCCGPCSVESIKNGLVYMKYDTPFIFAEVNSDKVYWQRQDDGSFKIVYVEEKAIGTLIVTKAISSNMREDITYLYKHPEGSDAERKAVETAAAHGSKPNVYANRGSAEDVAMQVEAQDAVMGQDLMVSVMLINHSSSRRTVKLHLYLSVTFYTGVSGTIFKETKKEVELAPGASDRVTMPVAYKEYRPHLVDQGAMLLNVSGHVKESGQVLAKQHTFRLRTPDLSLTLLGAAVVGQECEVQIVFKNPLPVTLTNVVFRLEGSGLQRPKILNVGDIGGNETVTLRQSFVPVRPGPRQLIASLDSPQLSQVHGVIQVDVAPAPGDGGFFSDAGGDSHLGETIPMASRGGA

[3] = Metabolic stability in human whole blood assessed as half-life at 1 to 5 uM measured upto 120 mins by LC-MS/MS analysis; format: ADME, tissue-based; conditions: dose 1-5 µM; summary of the method: as §1
[4] = GSH reactivity in aqueous buffer assessed as GSH adduct formation by measuring corrected intrinsic second order rate constant (K2 corrected) by HPLC analysis; format: physicochemical
Summary of the method: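 GSH stock diluted to final 15 mM in aqueous buffer (pH 8.0 used, 7.4 too slow), reaction started with inhibitor at final 0.5 mM, 2% v/v DMSO. Incubated at 22 °C and aliquots taken over at least 5–6 half-lives. HPLC with UV 214/254 nm tracked adduct growth and inhibitor loss, fitted mono-exponentially to give pseudo-first-order kobs. kobs was divided by [thiol] and then by the thiolate fraction (pKa 8.7) to give kcorr2. Run in duplicate.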

[5] = target: T2, Protein-glutamine gamma-glutamyltransferase (Homo sapiens) (UniProt P21980); experiment: Irreversible inhibition of human TG2 using Cbz-Glu-(gamma-p-nitrophenylester)Gly (AL5) as substrate assessed as substrate hydrolysis by measuring observed binding constant incubated for 20 mins by colorimetric assay
T2 sequence (whole entry): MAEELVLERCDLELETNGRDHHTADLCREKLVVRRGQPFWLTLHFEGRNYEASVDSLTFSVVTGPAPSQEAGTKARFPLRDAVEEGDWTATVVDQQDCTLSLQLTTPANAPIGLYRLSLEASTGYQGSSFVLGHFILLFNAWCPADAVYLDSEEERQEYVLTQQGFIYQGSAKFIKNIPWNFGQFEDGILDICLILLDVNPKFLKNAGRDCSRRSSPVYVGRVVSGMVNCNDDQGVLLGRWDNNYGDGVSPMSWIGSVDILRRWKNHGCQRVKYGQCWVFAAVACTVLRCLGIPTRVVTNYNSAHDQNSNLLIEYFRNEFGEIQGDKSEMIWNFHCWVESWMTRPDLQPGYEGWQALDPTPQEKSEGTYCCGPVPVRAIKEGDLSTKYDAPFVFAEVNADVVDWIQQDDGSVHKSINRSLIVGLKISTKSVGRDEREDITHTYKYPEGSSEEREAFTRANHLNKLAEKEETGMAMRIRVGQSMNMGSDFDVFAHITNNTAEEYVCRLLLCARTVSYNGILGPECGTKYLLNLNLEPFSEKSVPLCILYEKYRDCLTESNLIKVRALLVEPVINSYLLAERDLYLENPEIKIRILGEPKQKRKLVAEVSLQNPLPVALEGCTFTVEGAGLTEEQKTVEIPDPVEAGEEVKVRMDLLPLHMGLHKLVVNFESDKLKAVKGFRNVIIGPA

[6] = Metabolic stability in pooled cryopreserved human hepatocytes assessed as half-life at 1 uM measured upto 120 mins by LC-MS/MS analysis; format: ADME, cell-based, Hepatocyte
Summary of the method: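 Samples were taken at 0, 5, 15, 30, 60 and 120 min, acetonitrile-quenched with internal standard, and analysed by LC-MS/MS. Half-life came from exponential decay of the parent/IS ratio relative to T = 0.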

[7] = target: T3, Coagulation factor XIII A chain (Homo sapiens) (UniProt P00488); experiment: Irreversible inhibition of human factor XIIIa using peptidic FRET-quenched probe A101 as substrate assessed as observed binding constant by fluorescence based assay
T3 sequence (whole entry): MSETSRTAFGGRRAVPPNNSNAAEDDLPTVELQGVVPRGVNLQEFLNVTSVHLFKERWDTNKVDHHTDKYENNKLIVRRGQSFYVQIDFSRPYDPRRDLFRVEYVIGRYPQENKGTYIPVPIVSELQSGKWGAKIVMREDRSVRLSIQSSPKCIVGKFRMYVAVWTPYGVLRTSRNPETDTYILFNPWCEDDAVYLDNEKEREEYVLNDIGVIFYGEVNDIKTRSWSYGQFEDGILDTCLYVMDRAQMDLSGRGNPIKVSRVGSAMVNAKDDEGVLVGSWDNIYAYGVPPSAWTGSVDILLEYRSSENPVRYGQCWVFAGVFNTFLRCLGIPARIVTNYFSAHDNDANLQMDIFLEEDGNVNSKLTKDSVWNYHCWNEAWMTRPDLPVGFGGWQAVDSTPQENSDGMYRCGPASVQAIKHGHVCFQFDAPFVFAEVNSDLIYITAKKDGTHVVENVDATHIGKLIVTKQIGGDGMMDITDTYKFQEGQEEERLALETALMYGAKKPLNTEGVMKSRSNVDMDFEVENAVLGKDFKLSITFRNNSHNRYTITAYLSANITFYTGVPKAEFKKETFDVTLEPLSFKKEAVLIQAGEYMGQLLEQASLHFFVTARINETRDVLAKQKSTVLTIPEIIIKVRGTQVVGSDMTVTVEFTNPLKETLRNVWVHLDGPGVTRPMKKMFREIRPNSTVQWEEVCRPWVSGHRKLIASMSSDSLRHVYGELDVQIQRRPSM

C=CC(=O)NCC(=O)N1CCN(C(=O)C23CC4CC(CC(C4)C2)C3)CC1
Stability [1]: Stable
K [2]: 0.023 min⁻¹
half-life at up to 5 µM [3]: > 2 h
K [4]: 0.079 10^-3/M/min
K [5]: 0.5 min⁻¹
half-life at 1 µM [6]: > 2 h
K [7]: 0.051 min⁻¹

O=C(CCl)NCC(=O)N1CCN(C(=O)C23CC4CC(CC(C4)C2)C3)CC1
Stability [1]: Stable
K [2]: 0.018 min⁻¹
half-life at up to 5 µM [3]: > 2 h
K [4]: 1.48 10^-3/M/min
K [5]: 0.537 min⁻¹
half-life at 1 µM [6]: > 2 h
K [7]: 0.013 min⁻¹
